Experimental data collected from several papers.
Lines come from different studies, so protocols differ.
Target: Receptor tyrosine-protein kinase erbB-4 (ERBB4, Homo sapiens, UniProt Q15303)

COc1ccc2oc(-c3ccc4nc(N)oc4c3)c/c(=N\c3ccccc3NC(=O)CCN)c2c1
remaining binding (binding; 1 µM): 109%

C#Cc1cnc(Nc2ccnc(CO)c2)nc1Nc1ccccc1S(C)(=O)=NC#N (centres unmarked)
remaining signal (cell-free assay; 1 µM): 86%

Cc1ccc(NC(=O)c2ccnc(C(F)(F)F)c2)cc1-c1cc(OCCO)nc(N2CCOCC2)c1
remaining binding (binding; competition with immobilised ligand; 1 µM): 99%

CC#CC(=O)N1CCC[C@H]1c1nc(-c2ccc(C(=O)Nc3ccccn3)cc2)c2c(N)nccn12
inhibition (enzyme activity; inhibitor; 1 µM): 96%

CCCCC(=O)Nc1ccc(-c2ccc3ncn(CCC)c(=O)c3c2)cn1
remaining binding (binding; competition with immobilised ligand; 0.5 µM): 100%

N#Cc1ccc(NC(=O)Nc2ccccc2)cc1
remaining binding (cell-free assay; competition with immobilised ligand; 25 µM): 100%

COc1c(Cl)cccc1Nc1c(-c2ccncc2OC[C@@H]2COCCO2)[nH]c2c1C(=O)NCC2
inhibition (enzyme activity; inhibitor; radiometric; 1 µM): > 80%

C=CC(=O)N1CCC[C@@H](n2nc(-c3ccc(Oc4ccccc4)cc3)c3c(N)ncnc32)C1
inhibition (enzyme activity; inhibitor; 1 µM): 100%

C1=C/COCc2cc(ccc2OCCN2CCCC2)Nc2nccc(n2)-c2cccc(c2)COC/1
remaining binding (binding; 0.1 µM): 88%

CN1CCN(C(=O)c2ccc(NC(=O)Nc3ccc(N(C)c4ccnc(Nc5ccc(CS(C)(=O)=O)cc5)n4)cc3)cc2)CC1
remaining binding (binding; competition with immobilised ligand; 1 µM): 77%

C#Cc1cc(-c2cc(Nc3nc(N[C@@H](C)c4ccc(F)cn4)ncc3Cl)n[nH]2)ccc1C=O
inhibition (enzyme activity; inhibitor; 0.2 µM): 54.3%
